Drawing on ChEMBL document CHEMBL1134482, “Ether phospholipid-AZT conjugates possessing anti-HIV and antitumor cell activity. Synthesis, conformational analysis, and study of their thermal effects on membrane bilayers” (J Med Chem, 2001), this text covers IC50, EC50 and CC50 for three compounds.

One experiment deals with FM3A. The experiment can be described thus: Inhibitory effect of compound on the proliferation of murine mammary carcinoma cells FM3A/0. The conditions noted are these: Mus musculus. The class given is functional, cell-based. The gist of the method:
(§1)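 Murine L1210/0, L1210/TK- leukemia cells or FM3A/0 mammary carcinoma cells were incubated with the compound for 2 days at 37 °C. IC50 was the concentration reducing the total number of viable cells by 50%.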

The subject of the next experiment is L1210. The experiment can be described thus: Inhibitory effect of compound on the proliferation of murine leukemia cells L1210/0. Format: functional, cell-based. The conditions noted are these: Mus musculus. A digest of the protocol: as §1
Another experiment deals with MOLT-4. Briefly: Inhibitory effect of compound on the proliferation of human T-lymphocyte cells Molt4/C8. Format: functional, cell-based. A digest of the protocol:
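Human Molt4/C8 T-lymphoblast cells were incubated with the compound for 3 days at 37 °C. IC50 was the concentration cutting the total viable cell number by 50%.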

In experiment [1] the test system is CCRF-CEM. The experiment can be described thus: Concentration required to protect CEM/0 cells against the cytopathicity of HIV-2 by 50%. Format: functional, cell-based. The settings on record: Homo sapiens. A digest of the protocol: (§2)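 CEM cells (wild-type, or TK-deficient for the HIV-2 CEM/TK- line) were infected with HIV-1 or HIV-2. EC50 was taken as the concentration protecting the cells from virus-induced cytopathicity by 50%. Values are averages of at least two separate experiments.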
(In general: Protection from cytopathic effect is a common read-out in antiviral testing.)

Experiment [2] relates to CCRF-CEM. The experiment can be described thus: Concentration required to protect CEM/0 cells against the cytopathicity of HIV-1 by 50%. The settings on record: Homo sapiens. The class given is functional, cell-based. A digest of the protocol: as §2
A further experiment relates to L1210/TK-. Briefly: Inhibitory effect of compound on the proliferation of murine leukemia cells L1210/TK-. Format: functional, cell-based. The settings on record: Mus musculus. The gist of the method:
as §1

Experiment [3] has as its system CCRF-CEM. Briefly: Concentration required to reduce CEM/0 cell viability by 50%. The class given is functional. The settings on record: Homo sapiens. A digest of the protocol:
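Uninfected CEM/0 T-lymphocytes were exposed to the compound. CC50 was the concentration reducing CEM cell viability by 50%. Values are averages of at least two separate experiments.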

The next experiment deals with CEM-TK(-). Briefly: Concentration required to protect CEM/TK cells against the cytopathicity of HIV-2 by 50%. The class given is functional, cell-based. The conditions noted are these: Homo sapiens. The gist of the method: as §2

As to `CCCCCCCCCCCCCCCCOCC(COP(=O)(O)OCC1OC(n2cc(C)c(=O)[nH]c2=O)CC1N=[N+]=[N-])OC` (stereo not drawn), the IC50 in the experiment with FM3A came to 68.4 µM; with L1210 it was 0.98 µM; in the experiment with MOLT-4, 21.4 µM; with L1210/TK- it was 33.6 µM. Besides, the concentration giving a half-maximal response (EC50) in the experiment on CCRF-CEM [1] was 0.08 µM; in the experiment with CCRF-CEM [2] it was 0.065 µM; in the experiment on CEM-TK(-) it was above 10 µM. Further, in the experiment on CCRF-CEM [3], the CC50 is 34.3 µM.
As to `Cc1cn([C@H]2C[C@H](N=[N+]=[N-])[C@@H](CO)O2)c(=O)[nH]c1=O` [ZIDOVUDINE], the 50% inhibitory concentration (IC50) with FM3A is 203 µM; in the experiment with L1210, 6.18 µM; in the experiment on MOLT-4, 62.8 µM; in the experiment with L1210/TK- it was above 500 µM. For the same compound, the concentration for a half-maximal effect (EC50) in the experiment with CCRF-CEM [2] was 0.0064 µM; with CEM-TK(-), above 100 µM. The compound further showed a CC50 with CCRF-CEM [3] above 500 µM.
Take `CCCCCCCCCCCCCCCCOP(=O)(O)OCC1OC(n2cc(C)c(=O)[nH]c2=O)CC1N=[N+]=[N-]` (stereo not drawn): the IC50 in the experiment with FM3A was 133 µM; in the experiment on L1210, 12.5 µM; in the experiment on MOLT-4, 144 µM; with L1210/TK-, 165 µM. Besides, the results for the EC50 in the experiment with CCRF-CEM [1], with CCRF-CEM [2] and in the experiment on CEM-TK(-) were 1 µM, 0.58 µM and above 50 µM, respectively. This compound also displayed a CC50 in the experiment with CCRF-CEM [3] of 161 µM.

By IC50 is commonly meant the concentration needed to halve the response being measured. Lower therefore signals greater potency in that assay. The term EC50 denotes the concentration at which the effect is half-maximal. The low end stands for a more potent agent, the high end for a less potent agent. As usually defined, the CC50 is the concentration that lowers cell viability or growth by half.
